pIC50: −log10 of the molar value.
Tests used:
[1] = target: Mast/stem cell growth factor receptor Kit (Homo sapiens, UniProt P10721); assay: Inhibition of KIT after 80 mins by radiometric protein kinase assay
Method in brief: (§1)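 The substrate was Poly(Glu,Tyr)4:1. 12 concentrations were run in triplicate with 1% final DMSO, at 30 °C for 80 min. Reactions were stopped with 2% H₃PO₄, washed with 0.9% NaCl, and ³³P incorporation was read by scintillation counting.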

[2] = target: Platelet-derived growth factor receptor alpha (Homo sapiens, UniProt P16234); assay: Inhibition of PDGFRalpha after 80 mins by radiometric protein kinase assay
Method in brief: (§2)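 Radiometric [γ-33P]-ATP kinase assay with poly(Ala,Glu,Lys,Tyr) 6:2:5:1 substrate. Incubated 30 °C for 80 min, then stopped with 2% H3PO4 and washed with 0.9% NaCl. 33Pi incorporation read by scintillation counting. IC50 from 12 concentrations in triplicate; plate quality checked by Z'-factor.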

[3] = target: Insulin-like growth factor 1 receptor (Homo sapiens, UniProt P08069); assay: Inhibition of IGF1R after 80 mins by radiometric protein kinase assay
Method in brief: (§3)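 Radiometric [γ-33P]-ATP kinase assay with poly(Glu,Tyr) 4:1 substrate. Reaction run 80 min at 30 °C, stopped with 2% H3PO4 and washed with 0.9% NaCl. 33Pi incorporation counted by microplate scintillation. IC50 from 12 concentrations tested in triplicate, with Z'-factor used as plate control.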

[4] = target: Receptor tyrosine-protein kinase erbB-2 (Homo sapiens, UniProt P04626); assay: Inhibition of ERBB2 after 80 mins by radiometric protein kinase assay; method in brief: as §1
[5] = target: Vascular endothelial growth factor receptor 1 (Homo sapiens, UniProt P17948); assay: Inhibition of VEGFR1 after 80 mins by radiometric protein kinase assay; method in brief: as §3
[6] = target: Vascular endothelial growth factor receptor 3 (Homo sapiens, UniProt P35916); assay: Inhibition of VEGFR3 after 80 mins by radiometric protein kinase assay; method in brief: as §3
[7] = target: Platelet-derived growth factor receptor beta (Homo sapiens, UniProt P09619); assay: Inhibition of PDGFRbeta after 80 mins by radiometric protein kinase assay
[8] = target: T1, Vascular endothelial growth factor receptor 2 (Homo sapiens, UniProt P35968); assay: Inhibition of VEGFR2 after 80 mins by radiometric protein kinase assay; method in brief: as §3
[9] = target: Angiopoietin-1 receptor (Homo sapiens, UniProt Q02763); assay: Inhibition of TIE2 after 80 mins by radiometric protein kinase assay; method in brief: as §2
[10] = target: T1, Vascular endothelial growth factor receptor 2; conditions: HEK293, 20 uM
[11] = target: T1, Vascular endothelial growth factor receptor 2; conditions: HEK293, 10 uM
[12] = tested on: Liver; assay: Biodistribution in liver of nude mouse bearing human U87MG tumor at 197 +/- 16 uCi, iv after 30 mins; assay type: ADME, organism-based; conditions: in vivo, 0.5 h
Method in brief: (§4)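 Male nude Hsd-Athymic Nude-nu mice (10–12 weeks) with subcutaneous 293/KDR tumors (1.5–2 × 10⁶ cells, 7–21 days) or U87MG.wt EGFR tumors (1.5–4 × 10⁶ cells with 20% Matrigel, 4–20 days). The [¹¹C] tracer was given via the lateral tail vein in 10% ethanol/saline (1.1 ± 0.3 Ci/µmol; 225 ± 11 µL). At 30 or 60 min, blood was drawn from the orbital sinus and organs were excised, weighed and gamma-counted; results are %ID/g, n = 10–12.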

[13] = Biodistribution in tumor of nude mouse bearing human 293/KDR tumor at 197 +/- 16 uCi, iv after 60 mins; assay type: ADME, organism-based, Neoplasm; conditions: in vivo, 1 h; method in brief: as §4
[14] = tested on: Liver; assay: Biodistribution in liver of nude mouse bearing human 293/KDR tumor at 197 +/- 16 uCi, iv after 30 mins; assay type: ADME, organism-based; conditions: in vivo, 0.5 h; method in brief: as §4
[15] = tested on: Blood; assay: Biodistribution in blood of nude mouse bearing human U87MG tumor at 197 +/- 16 uCi, iv after 30 mins; assay type: ADME, organism-based; conditions: in vivo, 0.5 h; method in brief: as §4
[16] = Metabolic stability in mouse liver microsome assessed as intact compound at 2 to 3 mCi after 15 mins by RP-HPLC; assay type: ADME; conditions: liver microsomes, read-out: Stability
Method in brief: (§5)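 Tracer (2–3 mCi in 100 µL ethanol) was preincubated with 0.5 mg/mL mouse hepatic microsomes in PBS pH 7.4 at 37 °C for 5 min. Reactions were started with 0.25 mM NADPH and sampled at 0–60 min. Aliquots were loaded on a celite plug and eluted with ethanol, and intact tracer was measured by RP-HPLC.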

[17] = tested on: Muscle tissue; assay: Biodistribution in muscle of nude mouse bearing human U87MG tumor at 197 +/- 16 uCi, iv after 60 mins; assay type: ADME, organism-based; conditions: in vivo, 1 h; method in brief: as §4
[18] = tested on: Zone of skin; assay: Biodistribution in skin of nude mouse bearing human U87MG tumor at 197 +/- 16 uCi, iv after 60 mins; assay type: ADME, organism-based; conditions: in vivo, 1 h; method in brief: as §4
[19] = tested on: Blood; assay: Metabolic stability in human blood assessed as residual radioactivity at 300 uCi after 60 mins by RP-HPLC; assay type: ADME, tissue-based; conditions: 1 h
Method in brief: (§6)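 Fresh human EDTA blood, 1 mL aliquots, was preincubated at 37 °C for 15 min. About 300 µCi of the [¹¹C] tracer was added and samples were held for 0, 30 or 60 min. Samples were centrifuged, and the plasma was extracted with cold THF/ACN (30:70) and centrifuged again. The extract was analysed by RP-HPLC and by RP-TLC (40:60 H₂O:ACN) with phosphor imaging; n = 3.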

[20] = Metabolic stability in mouse liver microsome assessed as intact compound at 2 to 3 mCi after 30 mins by RP-HPLC; assay type: ADME; conditions: liver microsomes, read-out: Stability; method in brief: as §5
[21] = tested on: Liver; assay: Biodistribution in liver of nude mouse bearing human 293/KDR tumor at 197 +/- 16 uCi, iv after 60 mins; assay type: ADME, organism-based; conditions: in vivo, 1 h; method in brief: as §4
[22] = tested on: Bone; assay: Biodistribution in bone of nude mouse bearing human U87MG tumor at 197 +/- 16 uCi, iv after 30 mins; assay type: ADME, organism-based, Bone element; conditions: in vivo, 0.5 h; method in brief: as §4
[23] = tested on: Muscle tissue; assay: Biodistribution in muscle of nude mouse bearing human 293/KDR tumor at 197 +/- 16 uCi, iv after 30 mins; assay type: ADME, organism-based; conditions: in vivo, 0.5 h; method in brief: as §4
[24] = tested on: Muscle tissue; assay: Biodistribution in muscle of nude mouse bearing human 293/KDR tumor at 197 +/- 16 uCi, iv after 60 mins; assay type: ADME, organism-based; conditions: in vivo, 1 h; method in brief: as §4
[25] = tested on: Blood; assay: Metabolic stability in human blood assessed as residual radioactivity at 300 uCi after 30 mins by RP-HPLC; assay type: ADME, tissue-based; conditions: 0.5 h; method in brief: as §6
[26] = tested on: Kidney; assay: Biodistribution in kidney of nude mouse bearing human 293/KDR tumor at 197 +/- 16 uCi, iv after 30 mins; assay type: ADME, organism-based; conditions: in vivo, 0.5 h; method in brief: as §4
[27] = Biodistribution in tumor of nude mouse bearing human U87MG tumor at 197 +/- 16 uCi, iv after 30 mins; assay type: ADME, organism-based, Neoplasm; conditions: in vivo, 0.5 h; method in brief: as §4
[28] = tested on: Kidney; assay: Biodistribution in kidney of nude mouse bearing human U87MG tumor at 197 +/- 16 uCi, iv after 60 mins; assay type: ADME, organism-based; conditions: in vivo, 1 h; method in brief: as §4
[29] = tested on: Zone of skin; assay: Biodistribution in skin of nude mouse bearing human 293/KDR tumor at 197 +/- 16 uCi, iv after 30 mins; assay type: ADME, organism-based; conditions: in vivo, 0.5 h; method in brief: as §4
[30] = tested on: Liver; assay: Biodistribution in liver of nude mouse bearing human U87MG tumor at 197 +/- 16 uCi, iv after 60 mins; assay type: ADME, organism-based; conditions: in vivo, 1 h; method in brief: as §4
[31] = tested on: Bone; assay: Biodistribution in bone of nude mouse bearing human 293/KDR tumor at 197 +/- 16 uCi, iv after 30 mins; assay type: ADME, organism-based, Bone element; conditions: in vivo, 0.5 h; method in brief: as §4
[32] = tested on: Muscle tissue; assay: Biodistribution in muscle of nude mouse bearing human U87MG tumor at 197 +/- 16 uCi, iv after 30 mins; assay type: ADME, organism-based; conditions: in vivo, 0.5 h; method in brief: as §4
[33] = tested on: Zone of skin; assay: Biodistribution in skin of nude mouse bearing human 293/KDR tumor at 197 +/- 16 uCi, iv after 60 mins; assay type: ADME, organism-based; conditions: in vivo, 1 h; method in brief: as §4
[34] = tested on: Blood; assay: Biodistribution in blood of nude mouse bearing human 293/KDR tumor at 197 +/- 16 uCi, iv after 60 mins; assay type: ADME, organism-based; conditions: in vivo, 1 h; method in brief: as §4
[35] = tested on: Blood; assay: Biodistribution in blood of nude mouse bearing human U87MG tumor at 197 +/- 16 uCi, iv after 60 mins; assay type: ADME, organism-based; conditions: in vivo, 1 h; method in brief: as §4
[36] = tested on: Bone; assay: Biodistribution in bone of nude mouse bearing human 293/KDR tumor at 197 +/- 16 uCi, iv after 60 mins; assay type: ADME, organism-based, Bone element; conditions: in vivo, 1 h; method in brief: as §4
[37] = tested on: Kidney; assay: Biodistribution in kidney of nude mouse bearing human 293/KDR tumor at 197 +/- 16 uCi, iv after 60 mins; assay type: ADME, organism-based; conditions: in vivo, 1 h; method in brief: as §4
[38] = tested on: Kidney; assay: Biodistribution in kidney of nude mouse bearing human U87MG tumor at 197 +/- 16 uCi, iv after 30 mins; assay type: ADME, organism-based; conditions: in vivo, 0.5 h; method in brief: as §4
[39] = Octanol-phosphate buffered saline partition coefficient, log D at pH 7.4; assay type: physicochemical
Method in brief: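 About 200 µCi of the [¹¹C] tracer was taken up in 5 mL n-octanol and mixed with 1 mL phosphate buffer (pH 7.4, 100 mM), a 5:1 octanol:buffer ratio. The mixture was vortexed for 2 min, the phases were separated, and each phase was measured for radioactivity.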

[40] = tested on: Blood; assay: Biodistribution in blood of nude mouse bearing human 293/KDR tumor at 197 +/- 16 uCi, iv after 30 mins; assay type: ADME, organism-based; conditions: in vivo, 0.5 h; method in brief: as §4
[41] = tested on: Bone; assay: Biodistribution in bone of nude mouse bearing human U87MG tumor at 197 +/- 16 uCi, iv after 60 mins; assay type: ADME, organism-based, Bone element; conditions: in vivo, 1 h; method in brief: as §4
[42] = tested on: Zone of skin; assay: Biodistribution in skin of nude mouse bearing human U87MG tumor at 197 +/- 16 uCi, iv after 30 mins; assay type: ADME, organism-based; conditions: in vivo, 0.5 h; method in brief: as §4
[43] = Biodistribution in tumor of nude mouse bearing human 293/KDR tumor at 197 +/- 16 uCi, iv after 30 mins; assay type: ADME, organism-based, Neoplasm; conditions: in vivo, 0.5 h; method in brief: as §4
[44] = Metabolic stability in mouse liver microsome assessed as intact compound at 2 to 3 mCi after 45 mins by RP-HPLC; assay type: ADME; conditions: liver microsomes, read-out: Stability; method in brief: as §5
[45] = Biodistribution in tumor of nude mouse bearing human U87MG tumor at 197 +/- 16 uCi, iv after 60 mins; assay type: ADME, organism-based, Neoplasm; conditions: in vivo, 1 h; method in brief: as §4

T1 sequence (P35968 whole entry): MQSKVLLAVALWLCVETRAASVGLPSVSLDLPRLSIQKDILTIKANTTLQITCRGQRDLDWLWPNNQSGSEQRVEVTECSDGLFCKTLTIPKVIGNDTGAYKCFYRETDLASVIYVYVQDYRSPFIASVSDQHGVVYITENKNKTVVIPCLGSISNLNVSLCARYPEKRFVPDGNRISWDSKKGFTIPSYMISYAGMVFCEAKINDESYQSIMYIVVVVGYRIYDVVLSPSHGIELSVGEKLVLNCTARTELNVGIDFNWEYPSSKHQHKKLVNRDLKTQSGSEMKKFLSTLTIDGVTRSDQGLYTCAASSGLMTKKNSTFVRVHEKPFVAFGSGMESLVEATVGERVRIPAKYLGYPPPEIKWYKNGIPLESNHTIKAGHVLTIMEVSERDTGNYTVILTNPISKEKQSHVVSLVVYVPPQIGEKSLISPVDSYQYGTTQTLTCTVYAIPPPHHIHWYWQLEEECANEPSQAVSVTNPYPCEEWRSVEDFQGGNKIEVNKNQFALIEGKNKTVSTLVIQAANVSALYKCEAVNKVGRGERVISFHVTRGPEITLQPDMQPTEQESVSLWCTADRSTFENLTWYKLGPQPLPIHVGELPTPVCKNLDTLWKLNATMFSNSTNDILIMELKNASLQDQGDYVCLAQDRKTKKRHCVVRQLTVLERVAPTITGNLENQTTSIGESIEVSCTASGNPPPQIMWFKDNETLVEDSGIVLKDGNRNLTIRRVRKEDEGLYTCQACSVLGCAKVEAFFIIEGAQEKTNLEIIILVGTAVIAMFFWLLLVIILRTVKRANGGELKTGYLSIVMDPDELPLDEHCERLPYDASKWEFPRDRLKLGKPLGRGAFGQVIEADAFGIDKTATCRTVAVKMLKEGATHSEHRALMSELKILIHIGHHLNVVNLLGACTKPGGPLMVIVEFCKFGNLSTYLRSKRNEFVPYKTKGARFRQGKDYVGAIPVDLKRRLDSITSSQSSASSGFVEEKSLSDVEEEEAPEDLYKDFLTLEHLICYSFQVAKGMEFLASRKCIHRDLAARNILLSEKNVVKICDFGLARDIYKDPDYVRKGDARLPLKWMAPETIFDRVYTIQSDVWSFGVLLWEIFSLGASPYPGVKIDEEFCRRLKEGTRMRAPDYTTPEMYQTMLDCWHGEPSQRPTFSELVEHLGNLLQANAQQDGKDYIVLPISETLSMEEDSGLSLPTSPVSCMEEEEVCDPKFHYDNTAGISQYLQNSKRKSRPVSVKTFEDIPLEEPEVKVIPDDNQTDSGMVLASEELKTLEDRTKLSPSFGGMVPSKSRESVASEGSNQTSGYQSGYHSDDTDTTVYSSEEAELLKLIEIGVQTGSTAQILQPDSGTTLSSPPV
Sequence of Angiopoietin-1 receptor (Q02763 whole entry): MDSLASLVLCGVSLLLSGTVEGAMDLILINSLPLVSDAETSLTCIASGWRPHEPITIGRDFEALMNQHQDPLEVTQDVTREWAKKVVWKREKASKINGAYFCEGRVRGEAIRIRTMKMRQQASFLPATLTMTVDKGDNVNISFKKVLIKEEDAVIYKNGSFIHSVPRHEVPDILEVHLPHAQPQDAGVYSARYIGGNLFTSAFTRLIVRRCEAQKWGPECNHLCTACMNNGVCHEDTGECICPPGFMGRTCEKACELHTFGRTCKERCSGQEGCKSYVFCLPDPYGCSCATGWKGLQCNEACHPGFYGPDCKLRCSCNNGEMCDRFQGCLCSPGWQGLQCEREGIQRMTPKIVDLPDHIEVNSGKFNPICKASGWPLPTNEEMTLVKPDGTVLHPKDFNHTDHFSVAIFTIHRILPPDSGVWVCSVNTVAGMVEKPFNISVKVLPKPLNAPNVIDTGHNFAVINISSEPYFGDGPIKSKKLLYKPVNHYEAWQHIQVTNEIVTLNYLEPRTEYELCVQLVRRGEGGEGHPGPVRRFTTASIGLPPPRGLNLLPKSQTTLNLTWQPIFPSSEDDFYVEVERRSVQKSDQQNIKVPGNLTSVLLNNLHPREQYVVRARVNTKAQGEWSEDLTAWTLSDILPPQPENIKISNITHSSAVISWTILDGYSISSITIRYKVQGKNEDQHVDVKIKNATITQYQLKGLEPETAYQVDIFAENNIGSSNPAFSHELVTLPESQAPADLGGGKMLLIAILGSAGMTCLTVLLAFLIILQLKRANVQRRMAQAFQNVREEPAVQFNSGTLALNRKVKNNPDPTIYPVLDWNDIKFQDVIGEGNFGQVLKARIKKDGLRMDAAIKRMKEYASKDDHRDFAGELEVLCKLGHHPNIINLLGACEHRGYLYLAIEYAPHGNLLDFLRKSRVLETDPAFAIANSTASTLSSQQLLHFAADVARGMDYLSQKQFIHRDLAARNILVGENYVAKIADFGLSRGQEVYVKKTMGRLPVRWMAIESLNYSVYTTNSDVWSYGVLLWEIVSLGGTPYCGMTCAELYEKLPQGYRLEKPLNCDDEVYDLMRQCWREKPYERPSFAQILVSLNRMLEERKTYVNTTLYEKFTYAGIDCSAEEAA
Sequence of Platelet-derived growth factor receptor alpha (P16234 whole entry): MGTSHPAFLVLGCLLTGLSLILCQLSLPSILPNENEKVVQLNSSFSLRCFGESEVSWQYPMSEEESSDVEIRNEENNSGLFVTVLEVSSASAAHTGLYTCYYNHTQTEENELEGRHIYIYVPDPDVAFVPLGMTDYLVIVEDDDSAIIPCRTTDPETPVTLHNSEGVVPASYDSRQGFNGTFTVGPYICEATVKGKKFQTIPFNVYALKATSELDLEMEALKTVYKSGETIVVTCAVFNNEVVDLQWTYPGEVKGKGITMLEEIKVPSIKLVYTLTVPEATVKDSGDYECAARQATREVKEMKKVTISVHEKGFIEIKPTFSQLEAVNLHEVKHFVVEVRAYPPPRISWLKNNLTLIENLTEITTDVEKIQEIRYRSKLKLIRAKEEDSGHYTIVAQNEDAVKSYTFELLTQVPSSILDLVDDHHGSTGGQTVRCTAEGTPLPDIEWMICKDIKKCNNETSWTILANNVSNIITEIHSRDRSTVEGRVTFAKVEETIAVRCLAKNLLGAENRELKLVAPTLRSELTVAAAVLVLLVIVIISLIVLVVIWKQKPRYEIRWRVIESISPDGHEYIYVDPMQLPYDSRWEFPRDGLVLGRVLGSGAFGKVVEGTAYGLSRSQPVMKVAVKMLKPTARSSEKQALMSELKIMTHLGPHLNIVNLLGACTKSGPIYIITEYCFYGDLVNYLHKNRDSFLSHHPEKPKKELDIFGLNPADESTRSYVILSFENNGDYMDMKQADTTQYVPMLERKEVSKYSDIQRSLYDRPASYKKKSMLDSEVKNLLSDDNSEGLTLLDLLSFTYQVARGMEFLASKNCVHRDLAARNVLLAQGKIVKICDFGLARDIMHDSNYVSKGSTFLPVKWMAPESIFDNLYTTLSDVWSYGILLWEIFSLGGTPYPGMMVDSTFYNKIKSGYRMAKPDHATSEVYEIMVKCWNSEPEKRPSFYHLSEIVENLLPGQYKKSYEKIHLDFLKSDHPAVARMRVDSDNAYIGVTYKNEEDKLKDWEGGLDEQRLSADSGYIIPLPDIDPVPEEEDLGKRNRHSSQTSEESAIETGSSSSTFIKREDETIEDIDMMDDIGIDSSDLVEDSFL
Sequence of Vascular endothelial growth factor receptor 1 (P17948 whole entry): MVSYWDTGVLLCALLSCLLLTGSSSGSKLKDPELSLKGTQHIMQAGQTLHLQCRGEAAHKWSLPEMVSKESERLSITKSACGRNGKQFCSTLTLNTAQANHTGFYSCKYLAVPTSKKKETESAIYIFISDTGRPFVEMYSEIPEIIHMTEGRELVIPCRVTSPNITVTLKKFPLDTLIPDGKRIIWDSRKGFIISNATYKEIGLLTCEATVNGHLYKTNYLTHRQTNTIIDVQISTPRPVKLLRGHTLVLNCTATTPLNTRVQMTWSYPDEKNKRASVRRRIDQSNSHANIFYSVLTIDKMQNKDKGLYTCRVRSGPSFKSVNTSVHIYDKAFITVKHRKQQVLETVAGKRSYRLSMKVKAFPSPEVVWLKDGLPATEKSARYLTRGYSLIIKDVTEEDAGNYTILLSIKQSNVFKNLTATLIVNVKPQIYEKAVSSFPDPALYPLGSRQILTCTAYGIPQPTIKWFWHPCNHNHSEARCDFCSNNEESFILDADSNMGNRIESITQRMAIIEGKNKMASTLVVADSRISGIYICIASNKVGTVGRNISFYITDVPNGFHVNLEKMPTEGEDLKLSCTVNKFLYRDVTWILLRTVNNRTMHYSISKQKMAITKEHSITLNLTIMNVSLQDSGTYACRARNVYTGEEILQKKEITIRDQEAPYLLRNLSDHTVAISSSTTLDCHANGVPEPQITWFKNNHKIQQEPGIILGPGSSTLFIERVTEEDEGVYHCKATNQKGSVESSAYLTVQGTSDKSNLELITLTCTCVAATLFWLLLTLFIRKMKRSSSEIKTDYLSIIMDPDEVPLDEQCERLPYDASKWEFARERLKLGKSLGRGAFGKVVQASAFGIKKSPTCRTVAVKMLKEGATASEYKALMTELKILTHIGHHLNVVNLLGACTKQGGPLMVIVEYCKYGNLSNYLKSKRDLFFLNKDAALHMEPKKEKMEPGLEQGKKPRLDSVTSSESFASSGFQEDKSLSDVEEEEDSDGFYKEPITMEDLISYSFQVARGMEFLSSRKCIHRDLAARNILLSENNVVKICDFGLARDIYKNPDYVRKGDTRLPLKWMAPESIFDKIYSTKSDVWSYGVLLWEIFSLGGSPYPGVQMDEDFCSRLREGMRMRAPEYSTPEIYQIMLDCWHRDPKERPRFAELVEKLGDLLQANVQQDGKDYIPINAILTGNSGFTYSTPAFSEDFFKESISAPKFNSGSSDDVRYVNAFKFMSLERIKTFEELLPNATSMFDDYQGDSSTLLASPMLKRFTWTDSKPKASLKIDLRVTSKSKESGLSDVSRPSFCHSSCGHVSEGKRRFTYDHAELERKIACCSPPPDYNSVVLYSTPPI

COc1cc(C2=C(c3c[nH]c4ccc(I)cc34)C(=O)NC2=O)cc(OC)c1OC
pIC50 [1]: 5.48 | pIC50 [2]: 5.88 | pIC50 [3]: 5.50 | pIC50 [4]: 4.82 | pIC50 [5]: 7.16 | pIC50 [6]: 7.53 | pIC50 [7]: 6.07 | pIC50 [8]: 7.60 | pIC50 [9]: 5.40

COc1cc(C2=C(c3c[nH]c4ccccc34)C(=O)NC2=O)cc(OC)c1OC [MALEIMIDE]
Stability [10]: 68 % ID/g | Stability [11]: 72 % ID/g

COc1cc(C2=C(c3c[nH]c4ccccc34)C(=O)NC2=O)cc(OC)c1O[11CH3]
Stability [12]: 2.64 % ID/g | Stability [13]: 0.14 % ID/g | Stability [14]: 2.89 % ID/g | Stability [15]: 0.38 % ID/g | remaining at 0.25 h [16]: 40% | Stability [17]: 0.09 % ID/g | Stability [18]: 0.21 % ID/g | Stability [19]: 62 % ID/g | remaining at 0.5 h [20]: 25% | Stability [21]: 2.95 % ID/g | Stability [22]: 0.19 % ID/g | Stability [23]: 0.2 % ID/g | Stability [24]: 0.08 % ID/g | Stability [25]: 61 % ID/g | Stability [26]: 2.29 % ID/g | Stability [27]: 0.33 % ID/g | Stability [28]: 0.79 % ID/g | Stability [29]: 0.38 % ID/g | Stability [30]: 1.68 % ID/g | Stability [31]: 0.15 % ID/g | Stability [32]: 0.17 % ID/g | Stability [33]: 0.14 % ID/g | Stability [34]: 0.19 % ID/g | Stability [35]: 0.29 % ID/g | Stability [36]: 0.09 % ID/g | Stability [37]: 0.8 % ID/g | Stability [38]: 2.24 % ID/g | logD [39]: 1.99 | Stability [40]: 0.36 % ID/g | Stability [41]: 0.11 % ID/g | Stability [42]: 0.41 % ID/g | Stability [43]: 0.3 % ID/g | remaining at 0.75 h [44]: 16% | Stability [45]: 0.17 % ID/g

From ChEMBL document CHEMBL1158526, “Labeled 3-aryl-4-indolylmaleimide derivatives and their potential as angiogenic PET biomarkers” (Bioorg Med Chem, 2010)
